Screening results deposited in PubChem by several laboratories.
Hits are enriched below; roughly 8.9% of the tested compounds scored in any of these assays.
L major viab: inhibitors of Leishmania major promastigote growth; Leishmania major promastigotes, resazurin fluorescence viability; inhibition, % at 10 µM; 9% of 200,000 active; AID 1063; in the data active means inhibition above about 50%;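 further: promastigotes grown with compound for 44 hours at 28 °C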
Dynein transport: blocks dynein driven cargo transport along microtubules. 3617.4 mouse cells, GR-EGFP nuclear translocation imaging; test concentration mostly 20 µM; stimulated with dexamethasone, 1 µM; active compounds read low. z-score, hits read low. 0.47% of 220,000 active. AID 1381;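 active means plate z-score of nuclear minus cytoplasmic receptor signal below a set negative limit, without overly bright fluorescence or cell loss, cut at about -3.5 in these data, passing the limit was not always enough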;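 further: z-score of nuclear minus cytoplasmic ring GR-EGFP intensity difference per well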
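Buffer or medium: tet-free, stripped-serum medium; reagent: dexamethasone at 1.0 µM final, 30 min; incubation: 48 h induction, 1 h compound, 30 min dex at 37 °C; measured by: formaldehyde fixation, Hoechst nuclear stain, 10x automated fluorescence imaging; read-out: nuclear-to-cytoplasmic GR-EGFP distribution per well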
bCat nuc transl: beta-catenin nuclear translocation modulation. nuclear translocation activity, % at 5 µM. AID 1665. 0.3% of 190,000 active. HeLa beta-catenin nuclear translocation, immunofluorescence imaging;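 active means nuclear translocation activity above 50% at 5 µM, with a well cell count of 50 or more; inconclusive means wells under 50 cells across six images, flagged as toxic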;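 further: per-cell ratio of nuclear to cytoplasmic median beta-catenin stain intensity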
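System: HeLa cells, endogenous beta-catenin; compound dosing: 5 µM primary single dose, 0.1% DMSO, 0.02–20 µM confirmation series; incubation: 24 h compound exposure at 37°C, 5% CO2; signal: beta-catenin immunofluorescence imaging with DAPI; evaluation: % activation, nuclear-to-cytoplasmic median beta-catenin signal ratio per cell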
MT stabilizer: microtubule stabilization, imaging screen | HeLa tubulin immunostaining HCS, 24 h; share of cells brighter than vehicle mean+2SD | % tubulin-high responders, % at 10 µM | 0.83% of 200,000 active | AID 2205;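 active means plate Z-score above 3 for both tubulin-high and condensed-nucleus cell shares, with cell loss under 80%, at 10 µM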;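 further: anti alpha tubulin signal scored within the nucleus-defined area of each cell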
HSV augment: HSV replication enhancement; HSV replication augmentation in cells, fold increase; maximum fold increase; 0.005% of 220,000 active; in the data active means maximum fold increase above about 1.5; inconclusive means no clear call, values can overlap the other calls; tested in PC3 cells
Hits are given with their value; - = inactive; ? = inconclusive; . = no result given.

SMILES	L major viab	Dynein transport	bCat nuc transl	MT stabilizer	HSV augment
Cc1ccccc1-c1nnn(C/C(N)=N/O)n1	-	-	-	-	-
CCOC(=O)C1=C(C)N(C)C(=S)NC1c1c(OCC)ccc2ccccc12 (centres undefined)	-	-	-	-	-
CCCOc1ccc(C(O)(CCC)CCN2CCCCC2)cc1 (centres undefined)	-	-	-	-	-
CCOc1cc(C(=O)NCCCn2ccnc2)cc(OCC)c1OCC	54.2	-	-	-	-
COC(=O)c1ccc(CNC(=O)COC(=O)C2CCC(C(C)(C)C)CC2)cc1 (centres undefined)	-	-	-	-	-
COc1ccc(CCN2C(=O)c3[nH]nc(-c4ccccc4O)c3C2c2ccccc2)cc1OC (centres undefined)	60	-	-	-	-
CCN1C(=O)C2(C(C#N)=C(N)Oc3n[nH]c(-c4ccc(Cl)cc4)c32)c2ccccc21 (centres undefined)	-	-	-	-	-
O=C(N/N=C\c1ccc(-c2ccccc2[N+](=O)[O-])o1)C1COc2cc3ccccc3cc2O1 (centres undefined)	96.1	-	-	-	-
CN=C1SC(CC(=O)Nc2ccc(N3CCOCC3)cc2)C(=O)N1C (centres undefined)	-	-	.	-	-
CC1(C)CC2CC(C)(CN2C(=O)c2ccc([N+](=O)[O-])cc2[N+](=O)[O-])C1 (centres undefined)	52.1	-	-	-	-
CSc1ccccc1C(=O)Nc1nc2ccccc2[nH]1	-	-	-	-	-
COc1ccc(CC2(CO)CCN(S(=O)(=O)N(C)C)CC2)cc1	-	-	-	-	-
Cc1ccccc1OCCCC(=O)Nc1ccc2c(c1)OCO2	-	-	-	-	-
CC(C)Cn1cnc2c(c(-c3ccccc3)c(-c3ccccc3)n2Cc2ccco2)c1=N	100.3	-	.	-	-
COc1ccc(C)cc1NC(=O)C(OC(=O)CNC(=O)c1cc(C)cc(C)c1)c1ccccc1 (centres undefined)	-	-	-	-	-
O=[N+]([O-])c1ccc(O)c(C2=NNC(c3ccccc3F)C2)c1 (centres undefined)	.	-	-	.	-
CN(C)c1nc(Oc2ccc(=O)n(-c3ccccc3)n2)nc(N2CCOCC2)n1	-	-	-	-	-
Cc1c(C(=O)N/N=C/c2ccc(-c3ccccc3[N+](=O)[O-])o2)sc(N)c1C#N	71	-	-	-	-
CCOC(=O)c1cnc(-n2nc(C)cc2C)nc1NC(C)c1ccccc1 (centres undefined)	96	-	-	-	-
CC(C)CC(=O)Nc1ccc(C(=O)COc2ccc(-c3nnco3)cc2)cc1	-	-	-	-	-
Cc1noc(C)c1C(=O)N1CCC(CO)(Cc2ccccc2)CC1	-	-	-	-	-
CCNc1nc(CC)nc2c1oc1ccccc12	57	-	-	-	-
Cc1ccccc1NC(=S)c1nc2ccccc2[nH]1	90	-	-	-	-
Cc1cc(C)c(NC(=O)/C(=C/c2ccco2)c2ccccc2)c(C)c1	59	-	.	-	-
CCOC(=O)c1c(C)[nH]c(C(=O)N/N=C/c2ccc(Br)cc2)c1C	-	-	121.3	-	.
SMILES	L major viab	Dynein transport	bCat nuc transl	MT stabilizer	HSV augment
COc1ccccc1N(C)S(=O)(=O)c1ccc(C(=O)Nc2ccc(N3CCOCC3)cc2)cc1	99	-	-	-	-
CN(C)CCN(Cc1ccco1)C(=O)c1cc2c(Cl)nc3ccccc3c2s1	91	-	-	-	.
CCN(CC)S(=O)(=O)c1ccc(/C=C/C(=O)Nc2ccc(N3CCOCC3)cc2)cc1	.	-	-	.	-
Nc1nc(CN2CCC(Cc3ccccc3)CC2)nc(Nc2ccccc2)n1	100	-	-	-	-
O=C1CCCN1CCCNS(=O)(=O)c1ccc(Br)cc1	-	-	-	-	-
COC(=O)c1sccc1NC(=S)Nc1ccc(OC)cc1	-	-	-	.	-
OC(CN1CCN(Cc2ccccc2)CC1)c1ccc(F)cc1 (centres undefined)	96	-	-	-	-
O=C(O)CCC(=O)N1CCC[C@H]1C(=O)O	.	-	-	.	-
O=P(Cc1ccccc1)(c1ccccc1)c1ccccc1	-	-	-	-	-
NC(=O)C1CCN(C(=O)N2c3ccccc3Sc3ccccc32)CC1	-	-	-	-	-
Clc1ccc(-c2cc(C3CCNCC3)[nH]n2)cc1	61	-	-	-	-
O=C(CSCC(=O)Nc1ccccc1)N/N=C/c1c(O)ccc2ccccc12	99.6	-	-	-	.
COCCOC(=O)c1[nH]c2c(c1C)C(=O)CC(c1ccc(F)cc1)C2 (centres undefined)	-	-	78	22	-
CN(/N=C/c1ccc(C(C)(C)C)cc1)C1=NCCN1	56	-	-	-	-
COc1ccc(C(=O)NNC(=O)CN2CCC(n3nnc4cc(C)ccc43)CC2)cc1	-	-	-	-	-
CCOC(=O)c1[nH]c(C)c(C(=O)Nc2ccccc2F)c1C	-	-	-	33.6	.
CCN(CC)c1nc(=S)nc(NC(C)(C)C)[nH]1	95	-	-	-	-
COc1cc(C2C(Oc3ccccc3C)C(=O)N2Cc2ccc(F)cc2)cc(OC)c1OC (centres undefined)	99	-	-	-	-
COc1ccc(S(=O)(=O)N(CC(=O)Nc2ccc(S(=O)(=O)N3CCOCC3)cc2)Cc2ccc(F)cc2)cc1	97	-	-	-	-
O=C(N/N=C/c1ccc(-c2ccccc2[N+](=O)[O-])o1)c1cncc(Br)c1	98	-	-	-	-
O=C(CCNC(=O)c1ccccc1Cl)Nc1cccc(C(F)(F)F)c1	65.2	-	-	-	-
Cc1ccc(C(c2nnnn2C2CCCC2)N2CCN(c3nc4ccccc4s3)CC2)cc1 (centres undefined)	95	-	.	-	-
COCCCN1C(=O)c2[nH]nc(-c3ccccc3O)c2C1c1cccc(Cl)c1 (centres undefined)	-	-	-	36	-
COc1ccc(NS(=O)(=O)c2cc(NC(=O)CNC(=O)c3ccc(C)s3)ccc2Cl)cc1	84.1	-	.	-	-
O=C(CCN1CCCCC1)c1ccccc1	73.7	-	.	-	-
COc1cc(OC)c(OC)cc1/C=N/NC(=O)c1ccc(=O)n(C)c1	-	-	-	-	-
COC(=O)c1[nH]c2c(c1C)C(=O)CC(c1cc(OC)ccc1OC)C2 (centres undefined)	-	-	-	27	-
COc1cccc(/C(N)=N/OC(=O)Cc2ccccc2[N+](=O)[O-])c1	-	-	-	-	-
CC(C)c1ccc(-n2c(-c3ccccc3)c[n+]3c2CCc2ccccc2-3)cc1	100.2	-	-	-	-
Fc1ccccc1COc1ccccc1/C=N/Nc1nc(N2CCCC2)nc(N2CCCC2)n1	50	-	-	-	-
